In experiment [1] the test system is Rattus norvegicus. The experiment in a line: Dose required to inhibit ultrasonic vocalisation on peroral administered. Conditions: po, read-out: ID50 (the source's name). It is filed as functional. A digest of the protocol:
(§1)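 Rat ultrasonic vocalization test. In a priming session, up to 10 grid-floor shocks were given (1.8 mA, 0.3 s, 20 s apart). Rats not vocalizing on three consecutive trials were excluded. Next day, rats were tested 2 h after dosing: five shocks, then vocalization duration recorded over 3 min. ID50 (dose for half-maximal inhibition) came from dose–response curves.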

Another experiment has as its target D(2) dopamine receptor (Rattus norvegicus, UniProt P61169). The experiment in a line: Displacement of [3H]spiperone from dopamine D2 receptor of rat striatal membranes. It is filed as cell membranes, Membrane. The essentials: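 IC50 from 5–10 compound concentrations, each in triplicate, taken as the concentration (nM) giving 50% inhibition of specific radioligand binding.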
In general terms: Displacement assays read how much labelled ligand stays bound in the presence of the test substance.

For experiment [2], the target named is Sodium-dependent serotonin transporter (Rattus norvegicus, UniProt P31652). The experiment in a line: Inhibition of [3H]5-HT re-uptake in rat synaptosomes. Format: subcellular, Brain.
In experiment [3] the test system is Rattus norvegicus. Nature of the experiment: Dose required to inhibit ultrasonic vocalisation on subcutaneous administered. It is filed as functional. The note with it: sc, read-out: ID50 (the source's name). The essentials:
as §1

The target in experiment [4] is T1, 5-hydroxytryptamine receptor 1A (Rattus norvegicus, UniProt P19327).
T1 sequence (P19327 whole entry): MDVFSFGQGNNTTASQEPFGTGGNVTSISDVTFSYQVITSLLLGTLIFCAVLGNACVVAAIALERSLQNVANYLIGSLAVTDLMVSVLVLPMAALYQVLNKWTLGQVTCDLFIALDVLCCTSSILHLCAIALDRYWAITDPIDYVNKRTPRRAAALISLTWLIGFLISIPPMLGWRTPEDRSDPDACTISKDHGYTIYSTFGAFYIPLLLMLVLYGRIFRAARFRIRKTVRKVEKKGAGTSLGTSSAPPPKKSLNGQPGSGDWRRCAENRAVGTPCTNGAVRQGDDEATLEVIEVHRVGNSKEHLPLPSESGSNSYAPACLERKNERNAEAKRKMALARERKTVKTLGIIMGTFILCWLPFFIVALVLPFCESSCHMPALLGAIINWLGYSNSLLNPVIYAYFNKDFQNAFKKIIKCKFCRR
The experiment in a line: Inhibition of 8-OH DPAT binding to rat hydroxytryptamine 1A receptor.

Chain of D(2) dopamine receptor (P61169 whole entry): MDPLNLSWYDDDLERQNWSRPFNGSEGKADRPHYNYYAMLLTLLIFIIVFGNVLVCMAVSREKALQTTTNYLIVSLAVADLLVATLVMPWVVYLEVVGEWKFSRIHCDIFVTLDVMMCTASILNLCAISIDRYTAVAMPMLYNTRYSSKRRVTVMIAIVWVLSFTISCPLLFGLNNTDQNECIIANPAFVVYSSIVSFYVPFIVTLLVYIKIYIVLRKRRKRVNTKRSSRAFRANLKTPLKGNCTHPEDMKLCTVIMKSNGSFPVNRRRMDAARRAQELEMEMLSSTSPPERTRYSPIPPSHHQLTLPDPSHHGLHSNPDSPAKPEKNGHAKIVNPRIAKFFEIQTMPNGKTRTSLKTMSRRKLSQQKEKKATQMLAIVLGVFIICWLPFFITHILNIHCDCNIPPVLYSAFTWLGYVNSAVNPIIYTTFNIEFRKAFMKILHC
Chain of Sodium-dependent serotonin transporter (P31652 whole entry): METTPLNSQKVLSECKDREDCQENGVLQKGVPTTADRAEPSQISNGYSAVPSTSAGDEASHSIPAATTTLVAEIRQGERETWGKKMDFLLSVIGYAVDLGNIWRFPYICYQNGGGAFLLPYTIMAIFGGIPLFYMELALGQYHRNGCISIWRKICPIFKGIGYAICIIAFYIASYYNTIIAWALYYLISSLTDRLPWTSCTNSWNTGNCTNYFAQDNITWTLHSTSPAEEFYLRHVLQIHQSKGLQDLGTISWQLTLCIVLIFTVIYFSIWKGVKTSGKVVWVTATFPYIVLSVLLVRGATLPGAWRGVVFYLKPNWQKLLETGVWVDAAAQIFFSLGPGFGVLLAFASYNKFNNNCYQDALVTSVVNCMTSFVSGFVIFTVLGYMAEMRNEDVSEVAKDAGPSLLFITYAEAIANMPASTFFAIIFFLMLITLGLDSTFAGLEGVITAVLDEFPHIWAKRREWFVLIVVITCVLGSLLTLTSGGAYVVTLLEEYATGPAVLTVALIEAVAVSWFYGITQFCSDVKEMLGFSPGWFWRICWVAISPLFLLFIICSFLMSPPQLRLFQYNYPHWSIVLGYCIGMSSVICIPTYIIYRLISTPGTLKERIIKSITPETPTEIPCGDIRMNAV

As to `N#Cc1ccc2[nH]cc(CCCCN3CCN(c4ccc5oc(=O)ccc5c4)CC3)c2c1`, the ED50 turned out to be 4 mg/kg in the experiment with Rattus norvegicus [1] and 0.5 mg/kg with Rattus norvegicus [3]. Moreover, the IC50 on D(2) dopamine receptor amounted to 740 nM; in experiment [2] it was 0.7 nM; in experiment [4], 0.1 nM.

By IC50 is commonly meant the midpoint of a concentration-inhibition curve.

These data come from ChEMBL document CHEMBL1138747, “Synthesis and structure--activity relationship in a class of indolebutylpiperazines as dual 5-HT(1A) receptor agonists and serotonin reuptake inhibitors” (J Med Chem, 2004).
